Assay results taken from ChEMBL document CHEMBL4334451, “Natural Alkaloid Berberine Activity against Pseudomonas aeruginosa MexXY-Mediated Aminoglycoside Resistance: In Silico and in Vitro Studies” (J Nat Prod, 2019).
The source made the active and inactive calls. No cut-off for these calls is given here.

Columns and labels:
[1] = biological target: T1, MexXY/OprM (Pseudomonas aeruginosa (strain ATCC 15692 / DSM 22644 / CIP 104116 / JCM14847 / LMG 12228 / 1C / PRS 101 / PAO1)) (UniProt Q51487+Q9ZNG9+Q9ZNG8); assay: Inhibition of MexXY/OPRM in Pseudomonas aeruginosa C76 assessed as reduction in bacterial resistance to tobramycin by measuring tobramycin MIC at 80 ug/ml incubated for 24 to 48 hrs by broth microdilution method (reference value: 32 ug/ml); assay type: protein-complex assay
[2] = biological target: T1, MexXY/OprM (Pseudomonas aeruginosa (strain ATCC 15692 / DSM 22644 / CIP 104116 / JCM14847 / LMG 12228 / 1C / PRS 101 / PAO1)); assay: Inhibition of MexXY/OPRM in Pseudomonas aeruginosa C95 assessed as reduction in bacterial resistance to tobramycin by measuring increase in tobramycin-mediated bactericidal activity at 80 ug/ml in presence of 0.5XMIC tobramycin measured after 4 hrs by Time-kill curve analysis; assay type: protein-complex assay
[3] = test system: Erythrocyte; assay: Hemolytic activity in human RBC at 10 to 320 ug/ml incubated for 1 hr by spectrophotometry; assay type: ADME, cell-based
Method in brief: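 Fresh heparinized human blood diluted in PBS pH 7.4, washed 3x, resuspended to ~20 vol%. Erythrocyte suspension mixed 1:1 with 1:2 serial berberine dilutions in PBS. PBS served as negative control, 0.2 vol% Triton X-100 as positive control.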

[4] = biological target: T1, MexXY/OprM (Pseudomonas aeruginosa (strain ATCC 15692 / DSM 22644 / CIP 104116 / JCM14847 / LMG 12228 / 1C / PRS 101 / PAO1)); assay: Inhibition of MexXY/OPRM in Pseudomonas aeruginosa AR48 assessed as bacterial growth up to 320 ug/ml incubated for 24 to 48 hrs by broth microdilution method; assay type: protein-complex assay
Method in brief: (§1)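 Broth microdilution following CLSI guidelines, with P. aeruginosa ATCC 27853 as reference strain. Berberine was tested at 2-fold concentrations from 10 to 320 µg/ml, dissolved in 50% DMSO/50% methanol, with the top concentration set to keep final DMSO close to 1%. Plates were incubated at 37°C and read for visible growth at 24 and 48 h.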

[5] = biological target: T1, MexXY/OprM (Pseudomonas aeruginosa (strain ATCC 15692 / DSM 22644 / CIP 104116 / JCM14847 / LMG 12228 / 1C / PRS 101 / PAO1)); assay: Inhibition of MexXY/OPRM in Pseudomonas aeruginosa C70 assessed as reduction in bacterial resistance to tobramycin by measuring fold reduction in tobramycin MIC at 80 ug/ml incubated for 24 to 48 hrs by broth microdilution method; assay type: protein-complex assay
[6] = biological target: T1, MexXY/OprM (Pseudomonas aeruginosa (strain ATCC 15692 / DSM 22644 / CIP 104116 / JCM14847 / LMG 12228 / 1C / PRS 101 / PAO1)); assay: Inhibition of MexXY/OPRM in Pseudomonas aeruginosa AR61 assessed as bacterial growth up to 320 ug/ml incubated for 24 to 48 hrs by broth microdilution method; assay type: protein-complex assay; method in brief: as §1
[7] = biological target: T1, MexXY/OprM (Pseudomonas aeruginosa (strain ATCC 15692 / DSM 22644 / CIP 104116 / JCM14847 / LMG 12228 / 1C / PRS 101 / PAO1)); assay: Inhibition of MexXY/OPRM in Pseudomonas aeruginosa AR51 assessed as bacterial growth up to 320 ug/ml incubated for 24 to 48 hrs by broth microdilution method; assay type: protein-complex assay; method in brief: as §1
[8] = biological target: T1, MexXY/OprM (Pseudomonas aeruginosa (strain ATCC 15692 / DSM 22644 / CIP 104116 / JCM14847 / LMG 12228 / 1C / PRS 101 / PAO1)); assay: Inhibition of MexXY/OPRM in Pseudomonas aeruginosa C103 assessed as reduction in bacterial resistance to tobramycin by measuring tobramycin MIC at 80 ug/ml incubated for 24 to 48 hrs by broth microdilution method (reference value: 4 ug/ml); assay type: protein-complex assay
[9] = biological target: T1, MexXY/OprM (Pseudomonas aeruginosa (strain ATCC 15692 / DSM 22644 / CIP 104116 / JCM14847 / LMG 12228 / 1C / PRS 101 / PAO1)); assay: Inhibition of MexXY/OPRM in Pseudomonas aeruginosa C98 assessed as bacterial growth up to 320 ug/ml incubated for 24 to 48 hrs by broth microdilution method; assay type: protein-complex assay
Method in brief: (§2)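 Broth microdilution per CLSI, with P. aeruginosa ATCC 27853 as reference strain, in 2-fold dilution series. Plates were incubated at 37°C and read for visible growth at 24 and 48 h. Berberine stock was in 50% DMSO/50% methanol, with final DMSO kept near 1%. Berberine was tested at 10–320 µg/ml, alone or at a fixed level with serial tobramycin.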

[10] = biological target: T1, MexXY/OprM (Pseudomonas aeruginosa (strain ATCC 15692 / DSM 22644 / CIP 104116 / JCM14847 / LMG 12228 / 1C / PRS 101 / PAO1)); assay: Inhibition of MexXY/OPRM in Pseudomonas aeruginosa C30 assessed as reduction in bacterial resistance to tobramycin by measuring tobramycin MIC at 80 ug/ml incubated for 24 to 48 hrs by broth microdilution method (reference value: 8 ug/ml); assay type: protein-complex assay
[11] = biological target: T1, MexXY/OprM (Pseudomonas aeruginosa (strain ATCC 15692 / DSM 22644 / CIP 104116 / JCM14847 / LMG 12228 / 1C / PRS 101 / PAO1)); assay: Inhibition of MexXY/OPRM in Pseudomonas aeruginosa C25 assessed as reduction in bacterial resistance to tobramycin by measuring fold reduction in tobramycin MIC at 80 ug/ml incubated for 24 to 48 hrs by broth microdilution method; assay type: protein-complex assay
[12] = biological target: T1, MexXY/OprM (Pseudomonas aeruginosa (strain ATCC 15692 / DSM 22644 / CIP 104116 / JCM14847 / LMG 12228 / 1C / PRS 101 / PAO1)); assay: Inhibition of MexXY/OPRM in Pseudomonas aeruginosa C9 assessed as reduction in bacterial resistance to tobramycin by measuring tobramycin MIC at 80 ug/ml incubated for 24 to 48 hrs by broth microdilution method (reference value: 2 ug/ml); assay type: protein-complex assay; method in brief: as §2
[13] = biological target: T1, MexXY/OprM (Pseudomonas aeruginosa (strain ATCC 15692 / DSM 22644 / CIP 104116 / JCM14847 / LMG 12228 / 1C / PRS 101 / PAO1)); assay: Inhibition of MexXY/OPRM in Pseudomonas aeruginosa C61 assessed as reduction in bacterial resistance to tobramycin by measuring tobramycin MIC at 80 ug/ml incubated for 24 to 48 hrs by broth microdilution method (reference value: 64 ug/ml); assay type: protein-complex assay
[14] = biological target: T1, MexXY/OprM (Pseudomonas aeruginosa (strain ATCC 15692 / DSM 22644 / CIP 104116 / JCM14847 / LMG 12228 / 1C / PRS 101 / PAO1)); assay: Inhibition of MexXY/OPRM in Pseudomonas aeruginosa C89 assessed as bacterial growth up to 320 ug/ml incubated for 24 to 48 hrs by broth microdilution method; assay type: protein-complex assay; method in brief: as §2
[15] = biological target: T1, MexXY/OprM (Pseudomonas aeruginosa (strain ATCC 15692 / DSM 22644 / CIP 104116 / JCM14847 / LMG 12228 / 1C / PRS 101 / PAO1)); assay: Inhibition of MexXY/OPRM in Pseudomonas aeruginosa C51 assessed as reduction in bacterial resistance to tobramycin by measuring tobramycin MIC at 80 ug/ml incubated for 24 to 48 hrs by broth microdilution method (reference value: 0.125 ug/ml); assay type: protein-complex assay
[16] = biological target: T1, MexXY/OprM (Pseudomonas aeruginosa (strain ATCC 15692 / DSM 22644 / CIP 104116 / JCM14847 / LMG 12228 / 1C / PRS 101 / PAO1)); assay: Inhibition of MexXY/OPRM in Pseudomonas aeruginosa C15 assessed as bacterial growth up to 320 ug/ml incubated for 24 to 48 hrs by broth microdilution method; assay type: protein-complex assay; method in brief: as §1
[17] = biological target: T1, MexXY/OprM (Pseudomonas aeruginosa (strain ATCC 15692 / DSM 22644 / CIP 104116 / JCM14847 / LMG 12228 / 1C / PRS 101 / PAO1)); assay: Inhibition of MexXY/OPRM in Pseudomonas aeruginosa C103 assessed as bacterial growth up to 320 ug/ml incubated for 24 to 48 hrs by broth microdilution method; assay type: protein-complex assay; method in brief: as §1
[18] = biological target: T1, MexXY/OprM (Pseudomonas aeruginosa (strain ATCC 15692 / DSM 22644 / CIP 104116 / JCM14847 / LMG 12228 / 1C / PRS 101 / PAO1)); assay: Inhibition of MexXY/OPRM in Pseudomonas aeruginosa C104 assessed as reduction in bacterial resistance to tobramycin by measuring fold reduction in tobramycin MIC at 80 ug/ml incubated for 24 to 48 hrs by broth microdilution method; assay type: protein-complex assay
[19] = biological target: T1, MexXY/OprM (Pseudomonas aeruginosa (strain ATCC 15692 / DSM 22644 / CIP 104116 / JCM14847 / LMG 12228 / 1C / PRS 101 / PAO1)); assay: Inhibition of MexXY/OPRM in Pseudomonas aeruginosa C9 assessed as bacterial growth up to 320 ug/ml incubated for 24 to 48 hrs by broth microdilution method; assay type: protein-complex assay; method in brief: as §2
[20] = biological target: T1, MexXY/OprM (Pseudomonas aeruginosa (strain ATCC 15692 / DSM 22644 / CIP 104116 / JCM14847 / LMG 12228 / 1C / PRS 101 / PAO1)); assay: Inhibition of MexXY/OPRM in Pseudomonas aeruginosa C60 assessed as bacterial growth up to 320 ug/ml incubated for 24 to 48 hrs by broth microdilution method; assay type: protein-complex assay; method in brief: as §1
[21] = biological target: T1, MexXY/OprM (Pseudomonas aeruginosa (strain ATCC 15692 / DSM 22644 / CIP 104116 / JCM14847 / LMG 12228 / 1C / PRS 101 / PAO1)); assay: Inhibition of MexXY/OPRM in Pseudomonas aeruginosa C98 assessed as reduction in bacterial resistance to tobramycin by measuring tobramycin MIC at 80 ug/ml incubated for 24 to 48 hrs by broth microdilution method (reference value: 64 ug/ml); assay type: protein-complex assay; method in brief: as §2
[22] = biological target: T1, MexXY/OprM (Pseudomonas aeruginosa (strain ATCC 15692 / DSM 22644 / CIP 104116 / JCM14847 / LMG 12228 / 1C / PRS 101 / PAO1)); assay: Inhibition of MexXY/OPRM in Pseudomonas aeruginosa C52 assessed as reduction in bacterial resistance to tobramycin by measuring tobramycin MIC at 80 ug/ml incubated for 24 to 48 hrs by broth microdilution method (reference value: >128 ug/ml); assay type: protein-complex assay
[23] = biological target: T1, MexXY/OprM (Pseudomonas aeruginosa (strain ATCC 15692 / DSM 22644 / CIP 104116 / JCM14847 / LMG 12228 / 1C / PRS 101 / PAO1)); assay: Inhibition of MexXY/OPRM in Pseudomonas aeruginosa C52 assessed as bacterial growth up to 320 ug/ml incubated for 24 to 48 hrs by broth microdilution method; assay type: protein-complex assay; method in brief: as §1
[24] = biological target: T1, MexXY/OprM (Pseudomonas aeruginosa (strain ATCC 15692 / DSM 22644 / CIP 104116 / JCM14847 / LMG 12228 / 1C / PRS 101 / PAO1)); assay: Inhibition of MexXY/OPRM in Pseudomonas aeruginosa C59 assessed as bacterial growth up to 320 ug/ml incubated for 24 to 48 hrs by broth microdilution method; assay type: protein-complex assay; method in brief: as §1

With `COc1ccc2cc3[n+](cc2c1OC)CCc1cc2c(cc1-3)OCO2` [BERBERINE] the MIC [1] was 16 µg/mL, the inhibition [2] was “Active” and the Activity [3] was “Non-Toxic”. The inhibition [4] was “inactive”, the fold change (FC) [5] was > 2 and the inhibition [6] was “inactive”. For the same compound, the inhibition [7] was “inactive”, the MIC [8] was 4 µg/mL and the inhibition [9] was “inactive”. The MIC [10] was 8 µg/mL, the fold change (FC) [11] was 16 and the MIC [12] was 1 µg/mL. The MIC [13] was 16 µg/mL, the inhibition [14] was “inactive” and the MIC [15] was < 0.125 µg/mL. The inhibition [16] was “inactive”, the inhibition [17] was “inactive” and the fold change (FC) [18] was > 2. For the same compound, the inhibition [19] was “inactive”, the inhibition [20] was “inactive” and the MIC [21] was 32 µg/mL. For the same compound, the MIC [22] was 128 µg/mL, the inhibition [23] was “inactive” and the inhibition [24] was “inactive”.
